Data set [1] deals with Human immunodeficiency virus 1. The experiment in a line: Fold resistance, ratio of EC50 for HIV1 bearing protease gene with A17 mutation to EC50 for wild-type HIV1 pNL4-3. The data set is classed as functional. The essentials: (§1)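 HIV-1 A17 mutant clone carrying protease mutations L10F, V32I, M46I, I47V, Q58E and I84V, generated by in vitro serial passage under LPV/RTV. EC50 was determined in MT-4 cells. Wild-type reference strain was HIV-1 pNL4-3.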

For data set [2], the system named is Human immunodeficiency virus 1. The experiment in a line: Antiviral activity against wild-type HIV1 pNL4-3 infected in human MT4 cells after 5 days by MTT assay. Particulars: Human immunodeficiency virus 1, MT4, 120 h. In kind it is functional, organism-based. On the technique in general: Tetrazolium assays rely on reduction of a dye to a coloured formazan, in cell work by metabolically active cells.

Data set [3] relates to Serum. Description: Drug level in Gunn rat serum at 250 mg/kg coadministered with ritonavir measured on day 1. The data set is classed as ADME, organism-based. Particulars: in vivo. Also on record: dose 250 mg/kg. Summed up:
(§2)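 Gunn rats (n = 8-10 per arm) dosed orally with compound in 5% ethanol/95% propylene glycol with p-toluenesulfonic acid, together with 50 mg/kg RTV. Plasma was sampled 4 h after the first and second doses. Drug was measured by HPLC and bilirubin […]. Change in bilirubin (mg/dL) reported as mean with SD.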

In data set [4] the test system is Human immunodeficiency virus 1. The experiment in a line: Antiviral activity against wild-type HIV1 pNL4-3 infected in human MT4 cells after 5 days by MTT assay in presence of 50% human serum. The data set is classed as functional, organism-based. The following applies: Human immunodeficiency virus 1, MT4, 120 h.
The test system of data set [5] is Human immunodeficiency virus 1. The experiment in a line: Antiviral activity against HIV1 bearing protease gene with A17 mutation infected in human MT4 cells after 5 days by MTT assay. In kind it is functional, organism-based. The following applies: Human immunodeficiency virus 1, MT4, 120 h. Summed up:
as §1

Data set [6] has as its system Rattus norvegicus. Description: Toxicity in Gunn rat assessed as unconjugated-bilirubin level at 250 mg/kg coadministered with ritonavir measured on day 1. In kind it is organism-based. Also on record: dose 250 mg/kg. Particulars: in vivo. The essentials: as §2
Data set [7] deals with Human immunodeficiency virus 1. The experiment in a line: Antiviral activity against HIV1 bearing protease gene with B26 mutation infected in human MT4 cells after 5 days by MTT assay. The following applies: Human immunodeficiency virus 1, MT4, 120 h. In kind it is functional, organism-based.
In data set [8] the test system is Human immunodeficiency virus 1. Description: Antiviral activity against HIV1 bearing protease gene with P25 mutation infected in human MT4 cells after 5 days by MTT assay. In kind it is functional, organism-based. Particulars: Human immunodeficiency virus 1, MT4, 120 h.
The nature of data set [9]: Half life in Sprague-Dawley rat at 5 mg/kg, iv. In kind it is ADME, organism-based. Also on record: dose 5 mg/kg, route intravenous. Particulars: in vivo. Summed up: (§3)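 Male Sprague-Dawley-derived rats (n = 3) dosed iv or by oral gavage with 5 mg/mL solutions in 5% dextrose containing 20% ethanol, 30% propylene glycol and methanesulfonic acid equivalents. Plasma was sampled at 10 time points over 8 h, extracted into ethyl acetate/hexane and analysed by reversed-phase HPLC with internal standard. AUC in µg·h/mL.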

The nature of data set [10]: AUC in Sprague-Dawley rat at 5 mg/kg, po in presence of ritonavir. In kind it is ADME, organism-based. Also on record: dose 5 mg/kg, route oral. Particulars: plasma. The essentials:
as §3

A short description of data set [11]: Clearance in Sprague-Dawley rat at 5 mg/kg, iv. In kind it is ADME, organism-based. The following applies: in vivo. Also on record: dose 5 mg/kg, route intravenous. Summed up:
as §3

A short description of data set [12]: AUC in Sprague-Dawley rat at 5 mg/kg, po. In kind it is ADME, organism-based. The following applies: plasma. Also on record: dose 5 mg/kg, route oral. Summed up: as §3
Data set [13] can be described thus: Oral bioavailability in Sprague-Dawley rat at 5 mg/kg. In kind it is ADME, organism-based. The following applies: in vivo. The essentials:
as §3

Turning to `COC(=O)N[C@H](C(=O)N[C@@H](Cc1ccc(-c2ccccn2)cc1)C[C@H](O)[C@H](Cc1ccccc1)NC(=O)[C@@H](N1CCN(Cc2cccc(C)n2)C1=O)C(C)(C)C)C(C)(C)C`, the “Ratio EC50” value in [1] came to 1. Moreover, the EC50 (in general, the concentration at which the effect is half-maximal) in data set [2] worked out at 13 nM; in data set [4] it was 62 nM; in [5] it was 15 nM. In data set [3], the Drug uptake is 5.83 µg/mL. In [6], the Activity is 0.233 mg/dL.

With `Cc1cccc(C)c1OCC(=O)N[C@@H](Cc1ccccc1)[C@@H](O)C[C@H](Cc1ccccc1)NC(=O)[C@H](C(C)C)N1CCCNC1=O` [LOPINAVIR], the “Ratio EC50” value in [1] turned out to be 59. Also, the EC50 in data set [7] was 3790 nM; in data set [4], 152 nM; in data set [5] it was 1060 nM; in data set [8], greater than 10000 nM.

In the case of `CC(C)CN(C[C@@H](O)[C@H](Cc1ccccc1)NC(=O)O[C@H]1CO[C@H]2OCC[C@H]21)S(=O)(=O)c1ccc(N)cc1`, the EC50 in data set [7] amounted to 587 nM; in data set [5] it was 338 nM; in data set [8], 515 nM.

As to `COC(=O)N[C@H](C(=O)N[C@H](Cc1ccc(-c2ccccn2)cc1)C[C@H](O)[C@H](Cc1ccccc1)NC(=O)[C@@H](N1CCN(Cc2csc(C)n2)C1=O)C(C)(C)C)C(C)(C)C`, the “Ratio EC50” value in data set [1] worked out at 4. Also, in [9], the half-life – broadly, the time needed for the level to fall by half in the phase considered – was 24 min. Besides, the results for the EC50 in data set [2], in data set [4] and in data set [5] were 3 nM, 15 nM and 12 nM, respectively. Further, the AUC (in general, concentration integrated over time) in data set [10] was 1980 ng·h/mL; in data set [12], 160 ng·h/mL. Besides, the clearance (in general, the volume of plasma or blood freed of the substance per unit of time) in [11] is 31 mL/min/kg. Also, in [13], the bioavailability (in general, dose-corrected exposure relative to a reference, in per cent) was determined as 5.9%.

For `COC(=O)N[C@H](C(=O)N[C@@H](Cc1ccccc1)C[C@H](O)[C@H](Cc1ccccc1)NC(=O)[C@@H](N1CCN(Cc2cccc(C)n2)C1=O)C(C)(C)C)C(C)(C)C`, in [1], the “Ratio EC50” value worked out at 7. For the same molecule, the values for the EC50 in data set [2], in [4] and in data set [5] were 13 nM, 179 nM and 88 nM, respectively. For the same molecule, the Drug uptake in data set [3] stood at 18.68 µg/mL. Besides, in data set [6], the Activity was 0.195 mg/dL.

For the molecule `COC(=O)N[C@H](C(=O)N[C@@H](Cc1ccc(-c2ccccn2)cc1)[C@@H](O)C[C@H](Cc1ccccc1)NC(=O)[C@@H](N1CCN(Cc2cccc(C(C)(C)O)n2)C1=O)C(C)(C)C)C(C)(C)C`, the “Ratio EC50” value in data set [1] was less than 1. In data set [9], this molecule gave a half-life of 54 min. Besides, the values for the EC50 in [2], in data set [4] and in data set [5] were 4 nM, 19 nM and 2 nM, respectively. The AUC in data set [10] was determined as 1820 ng·h/mL; in data set [12], 880 ng·h/mL. In data set [11], this molecule had a clearance of 16.7 mL/min/kg. This molecule also displayed a bioavailability in data set [13] of 17%.

`COC(=O)N[C@H](C(=O)N[C@@H](Cc1ccccc1)[C@@H](O)CN(Cc1ccc(-c2ccccn2)cc1)NC(=O)[C@@H](NC(=O)OC)C(C)(C)C)C(C)(C)C` [ATAZANAVIR]: the EC50 in data set [7] is 74 nM; in data set [2], 3 nM; in data set [5] it was 250 nM; in data set [8] it was 298 nM.

Regarding `COC(=O)N[C@H](C(=O)N[C@@H](Cc1ccc(-c2ccccn2)cc1)C[C@H](O)[C@H](Cc1ccccc1)NC(=O)[C@@H](N1CCN(Cc2ccccc2OC)C1=O)C(C)(C)C)C(C)(C)C`, the “Ratio EC50” value in [1] turned out to be 12. Further, in data set [9], the half-life is 72 min. Also, the EC50 in data set [2] was 4 nM; in [4], 17 nM; in [5], 49 nM. In addition, the values for the AUC in data set [10] and in [12] were 9380 ng·h/mL and 70 ng·h/mL, respectively. The molecule also had a clearance in data set [11] of 36 mL/min/kg. Further, the bioavailability in [13] turned out to be 3.1%.

With `COC(=O)N[C@H](C(=O)NN(Cc1ccccc1)C[C@H](O)[C@H](Cc1ccccc1)NC(=O)[C@@H](N1CCN(Cc2cccc(C)n2)C1=O)C(C)(C)C)C(C)(C)C`, in data set [3], the Drug uptake came to 13.28 µg/mL. The Activity in data set [6] turned out to be 0.429 mg/dL.

Take `COC(=O)N[C@H](C(=O)N[C@@H](Cc1ccc(-c2ccccn2)cc1)[C@@H](O)C[C@H](Cc1ccccc1)NC(=O)[C@@H](N1CCN(Cc2csc(C)n2)C1=O)C(C)(C)C)C(C)(C)C`: in data set [1], the “Ratio EC50” value was less than 1. This molecule also had a half-life in data set [9] of 30 min. Besides, the EC50 came out at 3 nM in [2], 34 nM in data set [4] and 2 nM in data set [5]. The AUC in data set [10] worked out at 8400 ng·h/mL; in [12], 320 ng·h/mL. Besides, the clearance in [11] is 31.7 mL/min/kg. Further, the bioavailability in [13] was found to be 11.2%.

Consider `COC(=O)N[C@H](C(=O)N[C@@H](Cc1ccc(-c2ccccn2)cc1)[C@@H](O)C[C@H](Cc1ccccc1)NC(=O)[C@@H](N1CCN(Cc2csc(-c3cccnc3)n2)C1=O)C(C)(C)C)C(C)(C)C`, for which, in data set [1], the “Ratio EC50” value was less than 1. For the same molecule, the half-life in [9] is 48 min. For the same molecule, the EC50 in data set [2] was 2 nM; in data set [4], 18 nM; in [5] it was 1 nM. In addition, the AUC turned out to be 260 ng·h/mL in [10] and 30 ng·h/mL in data set [12]. The molecule further showed a clearance in data set [11] of 46.7 mL/min/kg. The same molecule yielded a bioavailability in data set [13] of 1.6%.

As for `COC(=O)N[C@H](C(=O)N[C@@H](Cc1ccc(-c2ccccn2)cc1)C[C@H](O)[C@H](Cc1ccccc1)NC(=O)[C@@H](N1CCN(Cc2ccnc3ccccc23)C1=O)C(C)(C)C)C(C)(C)C`, the “Ratio EC50” value in [1] is reported as less than 1. In data set [9], this molecule had a half-life of 66 min. In addition, the EC50 in data set [2] is 4 nM; in data set [4] it was 19 nM; in data set [5], 2 nM. Moreover, the results for the AUC in data set [10] and in data set [12] were 2860 ng·h/mL and 20 ng·h/mL, respectively. In data set [11], the clearance is 30 mL/min/kg. Besides, the bioavailability in data set [13] amounted to 0.6%.

In the case of `COC(=O)N[C@H](C(=O)N[C@@H](Cc1ccc(-c2ccccn2)cc1)[C@@H](O)C[C@H](Cc1ccccc1)NC(=O)[C@@H](N1CCN(Cc2ccnc3ccccc23)C1=O)C(C)(C)C)C(C)(C)C`, the “Ratio EC50” value in data set [1] is less than 1. For the same molecule, the half-life in [9] is 24 min. The EC50 in [2] was found to be 2 nM; in data set [4], 15 nM; in data set [5], 1 nM. Besides, the AUC in [10] came out at 3300 ng·h/mL; in data set [12], 50 ng·h/mL. In data set [11], the clearance was 33.3 mL/min/kg. The bioavailability in data set [13] stood at 1.1%.

These data come from ChEMBL document CHEMBL1153436, “2-Pyridyl P1'-substituted symmetry-based human immunodeficiency virus protease inhibitors (A-792611 and A-790742) with potential for convenient dosing and reduced side effects” (J Med Chem, 2009).
